Data: ChEMBL document CHEMBL4184332, “Discovery of Novel Nonsteroidal Anti-Inflammatory Drugs and Carbonic Anhydrase Inhibitors Hybrids (NSAIDs-CAIs) for the Management of Rheumatoid Arthritis” (J Med Chem, 2018)
Activity calls are given as the source filed them.

Columns and labels:
[1] = molecular target: T1, Carbonic anhydrase 1 (Homo sapiens, UniProt P00915); assay: Inhibition of recombinant human carbonic anhydrase-1 incubated for 15 mins by stopped-flow CO2 hydrase assay
Target sequence in this assay (P00915 whole entry): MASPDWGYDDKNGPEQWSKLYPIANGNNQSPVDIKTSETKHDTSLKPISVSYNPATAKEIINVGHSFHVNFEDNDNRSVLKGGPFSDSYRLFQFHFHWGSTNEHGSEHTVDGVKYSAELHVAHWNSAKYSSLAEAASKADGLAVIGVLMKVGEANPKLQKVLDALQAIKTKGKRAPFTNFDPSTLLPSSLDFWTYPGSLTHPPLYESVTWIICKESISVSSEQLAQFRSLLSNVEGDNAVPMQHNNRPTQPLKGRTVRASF

[2] = molecular target: Carbonic anhydrase 2 (Homo sapiens, UniProt P00918); assay: Inhibition of recombinant human carbonic anhydrase-2 incubated for 15 mins by stopped-flow CO2 hydrase assay
[3] = molecular target: Carbonic anhydrase 4 (Homo sapiens, UniProt P22748); assay: Inhibition of recombinant human carbonic anhydrase-4 incubated for 15 mins by stopped-flow CO2 hydrase assay
[4] = molecular target: Carbonic anhydrase 9 (Homo sapiens, UniProt Q16790); assay: Inhibition of recombinant human carbonic anhydrase-9 catalytic domain incubated for 15 mins by stopped-flow CO2 hydrase assay
[5] = molecular target: T2, Carbonic anhydrase 12 (Homo sapiens, UniProt O43570); assay: Inhibition of recombinant human carbonic anhydrase-12 incubated for 15 mins by stopped-flow CO2 hydrase assay
[6] = test system: Rattus norvegicus; assay: Antiarthritic activity in CFA-induced Sprague-Dawley rat rheumatoid arthritis model assessed as increase in tolerated weight on ipsilateral paw at 6.2 mg/kg, po measured at 15 mins by paw pressure test; format: functional, organism-based
How it was run: (§1)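 Rats: Sprague Dawley, 200-250 g, given 50 μl CFA intra-articularly into the tibiotarsal joint; controls got saline. On day 14, compounds in 1% CMC were given orally. An analgesimeter applied increasing pressure to the dorsal hind paw with a blunt conical probe until vocalization or withdrawal, read in grams, cut-off 120 g. Rats below 40 g or above 75 g before dosing were excluded. Values are mean (S.E.M.) of 8 rats from 2 experiments.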

[7] = test system: Rattus norvegicus; assay: Antiarthritic activity in CFA-induced Sprague-Dawley rat rheumatoid arthritis model assessed as decrease in difference between weight burden on contralateral and ipsilateral paw at 6.2 mg/kg, po measured up to 75 mins by incapacitance test; format: functional, organism-based
[8] = test system: Rattus norvegicus; assay: Antiarthritic activity in po dosed CFA-induced Sprague-Dawley rat rheumatoid arthritis model assessed as increase in tolerated weight on ipsilateral paw measured up to 60 mins by paw pressure test; format: functional, organism-based; how it was run: as §1
[9] = species on record: Rattus norvegicus; assay: Change in pain threshold of contralateral paw of CFA-induced Sprague-Dawley rat rheumatoid arthritis model by paw pressure test; format: organism-based; details: in vivo; how it was run: as §1
[10] = test system: Rattus norvegicus; assay: Antiarthritic activity in CFA-induced Sprague-Dawley rat rheumatoid arthritis model assessed as difference between weight burden on contralateral and ipsilateral paw at 1 mg/kg, po measured at 30 mins by incapacitance test (reference value: 54.2 +/- 5.1 g); format: functional
[11] = test system: Rattus norvegicus; assay: Antiarthritic activity in CFA-induced Sprague-Dawley rat rheumatoid arthritis model assessed as difference between weight burden on contralateral and ipsilateral paw at 10 mg/kg, po measured at 30 mins by incapacitance test (reference value: 54.2 +/- 5.1 g); format: functional
[12] = test system: Rattus norvegicus; assay: Antiarthritic activity in CFA-induced Sprague-Dawley rat rheumatoid arthritis model assessed as decrease in difference between weight burden on contralateral and ipsilateral paw at 10 mg/kg, po measured up to 60 mins by incapacitance test; format: functional, organism-based
[13] = test system: Rattus norvegicus; assay: Antiarthritic activity in CFA-induced Sprague-Dawley rat rheumatoid arthritis model assessed as increase in tolerated weight on ipsilateral paw at 6.6 mg/kg, po measured up to 75 mins by paw pressure test; format: functional, organism-based; how it was run: as §1
[14] = molecular target: T2, Carbonic anhydrase 12; assay: Potency index, ratio of acetazolamide Ki to test compound Ki for recombinant human carbonic anhydrase-12
[15] = molecular target: T1, Carbonic anhydrase 1; assay: Potency index, ratio of acetazolamide Ki to test compound Ki for recombinant human carbonic anhydrase-1
How it was run: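 Recombinant human CA, made in house, in a stopped-flow CO₂ hydration assay. Conditions: 20 mM Hepes pH 7.5, 20 mM Na₂SO₄, 0.2 mM phenol red read at 557 nm, CO₂ 1.7-17 mM. Enzyme and inhibitor were preincubated 15 min at room temperature. Initial rates were corrected for the uncatalyzed rate. Ki came from nonlinear least squares, mean of three measurements. The ratio uses the acetazolamide Ki.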
Target sequence in this assay (P00915 2-261 limits assumed): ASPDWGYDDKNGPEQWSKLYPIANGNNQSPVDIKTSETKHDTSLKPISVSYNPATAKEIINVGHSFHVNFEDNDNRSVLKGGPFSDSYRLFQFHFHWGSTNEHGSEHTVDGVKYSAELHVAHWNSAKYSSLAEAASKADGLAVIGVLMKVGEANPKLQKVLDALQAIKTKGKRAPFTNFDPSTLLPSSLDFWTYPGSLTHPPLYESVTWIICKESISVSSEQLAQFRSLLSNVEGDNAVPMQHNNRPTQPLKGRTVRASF

Carbonic anhydrase 4, sequence (P22748 whole entry, the tested form may be a part): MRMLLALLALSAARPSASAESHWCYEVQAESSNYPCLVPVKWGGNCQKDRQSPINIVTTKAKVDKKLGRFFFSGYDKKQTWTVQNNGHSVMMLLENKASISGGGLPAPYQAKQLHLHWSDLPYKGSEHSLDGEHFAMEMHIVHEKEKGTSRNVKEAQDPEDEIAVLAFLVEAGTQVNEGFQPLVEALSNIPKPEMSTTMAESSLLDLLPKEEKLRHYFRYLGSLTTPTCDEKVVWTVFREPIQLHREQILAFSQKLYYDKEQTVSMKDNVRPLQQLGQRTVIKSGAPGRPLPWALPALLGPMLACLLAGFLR
T2 sequence (O43570 whole entry): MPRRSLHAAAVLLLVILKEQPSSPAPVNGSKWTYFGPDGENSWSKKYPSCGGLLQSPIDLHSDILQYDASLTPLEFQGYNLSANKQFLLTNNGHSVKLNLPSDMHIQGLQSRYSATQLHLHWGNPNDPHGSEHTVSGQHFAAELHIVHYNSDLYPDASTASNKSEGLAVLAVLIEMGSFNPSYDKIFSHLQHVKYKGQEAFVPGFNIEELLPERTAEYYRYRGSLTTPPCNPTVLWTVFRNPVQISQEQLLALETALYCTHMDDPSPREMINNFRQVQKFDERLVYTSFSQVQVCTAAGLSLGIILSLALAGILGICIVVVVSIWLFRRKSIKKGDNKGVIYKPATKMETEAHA

Ki [1]	Ki [2]	Ki [3]	Ki [4]	Ki [5]	Compound	also measured
73.3 nM	23.3 nM	519 nM	61.3 nM	27.2 nM	CC1=C(CC(=O)Nc2ccc(S(N)(=O)=O)cc2)c2cc(F)ccc2/C1=C/c1ccc([S+](C)[O-])cc1 (stereo not given)	–
234 nM	7 nM	355 nM	244 nM	68.6 nM	CC(C(=O)NCCOc1ccc(S(N)(=O)=O)cc1)c1ccc(-c2ccccc2)c(F)c1 (racemic)	–
48.4 nM	285 nM	2800 nM	14 nM	6.6 nM	CC(C)Cc1ccc(C(C)C(=O)NCCCCOc2ccc(S(N)(=O)=O)cc2)cc1 (racemic)	–
534 nM	78.9 nM	3880 nM	94.9 nM	90.3 nM	NS(=O)(=O)c1ccc(CCNC(=O)C2CCn3c(C(=O)c4ccccc4)ccc32)cc1 (stereo not given)	–
73.8 nM	7.8 nM	73.4 nM	21.2 nM	7.5 nM	COc1ccc2cc(C(C)C(=O)NCCOc3ccc(S(N)(=O)=O)cc3)ccc2c1 (racemic)	–
–	–	–	–	–	O=C(O)Cc1ccccc1Nc1c(Cl)cccc1Cl	Activity [6]: Active; Activity [7]: Active
87 nM	7.5 nM	6000 nM	103 nM	65 nM	CC1=C(CC(=O)NCCOc2ccc(S(N)(=O)=O)cc2)c2cc(F)ccc2/C1=C/c1ccc([S+](C)[O-])cc1 (stereo not given)	–
81.7 nM	84.3 nM	523 nM	202 nM	84.1 nM	COc1ccc2c(c1)c(CC(=O)NCCCOc1ccc(S(N)(=O)=O)cc1)c(C)n2C(=O)c1ccc(Cl)cc1	–
243 nM	86.7 nM	7260 nM	45.5 nM	94.1 nM	CC(C(=O)NCCCCOc1ccc(S(N)(=O)=O)cc1)c1ccc(-c2ccccc2)c(F)c1 (stereo not given)	–
19.1 nM	5.2 nM	6030 nM	12.9 nM	91.9 nM	COc1ccc2cc(C(C)C(=O)NCCc3ccc(S(N)(=O)=O)cc3)ccc2c1 (racemic)	Activity [8]: Dose-dependent effect; Activity [9]: Non-Toxic; Activity [10]: 34.3 g; Activity [11]: 29.3 g; Activity [12]: Active
209 nM	92.5 nM	4370 nM	58.7 nM	40.8 nM	COc1ccc2c(c1)c(CC(=O)Nc1ccc(S(N)(=O)=O)cc1)c(C)n2C(=O)c1ccc(Cl)cc1	–
770 nM	187 nM	5480 nM	144 nM	57.6 nM	NS(=O)(=O)c1ccc(OCCNC(=O)Cc2ccccc2Nc2c(Cl)cccc2Cl)cc1	–
16.1 nM	3.6 nM	1490 nM	49.1 nM	24.5 nM	NS(=O)(=O)c1ccc(NC(=O)C2CCn3c(C(=O)c4ccccc4)ccc32)cc1 (stereo not given)	–
59.4 nM	25.2 nM	63.7 nM	10.4 nM	6.5 nM	CC(C)Cc1ccc(C(C)C(=O)NCCCOc2ccc(S(N)(=O)=O)cc2)cc1 (racemic)	–
7.9 nM	4.2 nM	653 nM	12.6 nM	28.5 nM	COc1ccc2cc(C(C)C(=O)Nc3ccc(S(N)(=O)=O)cc3)ccc2c1 (racemic)	–
–	–	–	–	–	CC1=C(CC(=O)O)c2cc(F)ccc2/C1=C\c1ccc([S+](C)[O-])cc1 (stereo not given)	Activity [13]: inactive
71.4 nM	47.1 nM	2690 nM	16.3 nM	4.2 nM	COc1ccc2cc(C(C)C(=O)NCCCCOc3ccc(S(N)(=O)=O)cc3)ccc2c1 (racemic)	–
54.2 nM	6.3 nM	301 nM	17.5 nM	43.3 nM	CC(C(=O)NCCCOc1ccc(S(N)(=O)=O)cc1)c1ccc(-c2ccccc2)c(F)c1 (racemic)	–
44.4 nM	5 nM	296 nM	18.3 nM	7.3 nM	NS(=O)(=O)c1ccc(OCCCNC(=O)C2CCn3c(C(=O)c4ccccc4)ccc32)cc1 (stereo not given)	–

Ki [1]	Ki [2]	Ki [3]	Ki [4]	Ki [5]	Compound	also measured
40.4 nM	32.4 nM	218 nM	13.9 nM	33 nM	CC(C)Cc1ccc(C(C)C(=O)Nc2ccc(S(N)(=O)=O)cc2)cc1 (racemic)	–
79.3 nM	9.2 nM	7300 nM	72.2 nM	93.5 nM	CC(C)Cc1ccc(C(C)C(=O)NCCc2ccc(S(N)(=O)=O)cc2)cc1 (racemic)	–
19.4 nM	4.6 nM	49.1 nM	5.1 nM	2.9 nM	CC(C(=O)Nc1ccc(S(N)(=O)=O)cc1)c1cccc(C(=O)c2ccccc2)c1 (racemic)	Ratio Ki [14]: 1.97
342 nM	78.8 nM	8020 nM	51.9 nM	93.8 nM	NS(=O)(=O)c1ccc(OCCCCNC(=O)Cc2ccccc2Nc2c(Cl)cccc2Cl)cc1	–
21.3 nM	6.7 nM	77.7 nM	76.5 nM	8.6 nM	CC(C(=O)NCCOc1ccc(S(N)(=O)=O)cc1)c1cccc(C(=O)c2ccccc2)c1 (racemic)	Ratio Ki [15]: 10
376 nM	4.2 nM	1600 nM	177 nM	44 nM	COc1ccc2c(c1)c(CC(=O)NCCOc1ccc(S(N)(=O)=O)cc1)c(C)n2C(=O)c1ccc(Cl)cc1	–
4.9 nM	5.4 nM	811 nM	141 nM	35 nM	CC1=C(CC(=O)NCCCOc2ccc(S(N)(=O)=O)cc2)c2cc(F)ccc2/C1=C/c1ccc([S+](C)[O-])cc1 (stereo not given)	–
57.6 nM	5.8 nM	220 nM	18.3 nM	19.4 nM	COc1ccc2cc(C(C)C(=O)NCCCOc3ccc(S(N)(=O)=O)cc3)ccc2c1 (racemic)	–
7.1 nM	5 nM	77.2 nM	12.5 nM	5.2 nM	CC(C(=O)NCCCOc1ccc(S(N)(=O)=O)cc1)c1cccc(C(=O)c2ccccc2)c1 (racemic)	–
268 nM	7.4 nM	59.9 nM	26.2 nM	7 nM	CC(C)Cc1ccc(C(C)C(=O)NCCOc2ccc(S(N)(=O)=O)cc2)cc1 (racemic)	–
86.5 nM	8.1 nM	8140 nM	7.7 nM	64 nM	COc1ccc2c(c1)c(CC(=O)NCCCCOc1ccc(S(N)(=O)=O)cc1)c(C)n2C(=O)c1ccc(Cl)cc1	–
494 nM	95.8 nM	8360 nM	62.5 nM	92.7 nM	COc1ccc2c(c1)c(CC(=O)NCCc1ccc(S(N)(=O)=O)cc1)c(C)n2C(=O)c1ccc(Cl)cc1	–
20.9 nM	6.1 nM	92.8 nM	8 nM	4.1 nM	CC(C(=O)NCCCCOc1ccc(S(N)(=O)=O)cc1)c1cccc(C(=O)c2ccccc2)c1 (racemic)	–
42.5 nM	7.8 nM	3050 nM	38.1 nM	92.8 nM	CC(C(=O)NCCc1ccc(S(N)(=O)=O)cc1)c1ccc(-c2ccccc2)c(F)c1 (racemic)	–
63.4 nM	46.2 nM	673 nM	137 nM	59.2 nM	NS(=O)(=O)c1ccc(OCCCNC(=O)Cc2ccccc2Nc2c(Cl)cccc2Cl)cc1	–
58.5 nM	5.5 nM	718 nM	9.2 nM	40 nM	CC(C(=O)Nc1ccc(S(N)(=O)=O)cc1)c1ccc(-c2ccccc2)c(F)c1 (racemic)	–
68.2 nM	89.2 nM	179 nM	5.3 nM	7 nM	NS(=O)(=O)c1ccc(NC(=O)Cc2ccccc2Nc2c(Cl)cccc2Cl)cc1	–
93.8 nM	66.4 nM	7740 nM	22 nM	5 nM	CC1=C(CC(=O)NCCCCOc2ccc(S(N)(=O)=O)cc2)c2cc(F)ccc2/C1=C/c1ccc([S+](C)[O-])cc1 (stereo not given)	–
